M5 ag = CHRM5 agonism in calcium assay. CHO-K1 hM5 cells, Fluo-8 calcium fluorescence; 0% DMSO wells, 100% maximal acetylcholine response. activation, % at 3 µM. actives 0.19% (n = 360,000);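 active = activation above the run's mean over test compounds plus 3 SD, cut at about 23% in these data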;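 also: signal is peak over basal fluorescence ratio across the kinetic read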
Target sequence (P08912 whole entry, looked up): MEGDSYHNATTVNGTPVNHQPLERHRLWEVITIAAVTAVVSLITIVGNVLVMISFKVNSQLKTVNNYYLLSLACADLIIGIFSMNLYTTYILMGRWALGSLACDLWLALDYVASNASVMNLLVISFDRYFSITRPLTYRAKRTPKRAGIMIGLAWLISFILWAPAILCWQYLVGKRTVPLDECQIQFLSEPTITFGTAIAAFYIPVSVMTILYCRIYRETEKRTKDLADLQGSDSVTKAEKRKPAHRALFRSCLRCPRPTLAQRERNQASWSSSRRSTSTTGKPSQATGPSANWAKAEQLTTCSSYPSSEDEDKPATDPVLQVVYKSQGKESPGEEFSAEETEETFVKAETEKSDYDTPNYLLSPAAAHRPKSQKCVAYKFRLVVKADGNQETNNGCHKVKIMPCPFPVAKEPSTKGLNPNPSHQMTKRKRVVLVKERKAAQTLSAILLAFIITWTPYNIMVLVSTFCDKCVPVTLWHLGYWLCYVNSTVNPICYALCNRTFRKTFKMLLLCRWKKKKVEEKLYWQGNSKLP
M1 ag = human M1 muscarinic receptor agonism; P11229; CHO-K1 hM1, Fluo-8 calcium fluorescence, agonist mode; 0% DMSO, 100% acetylcholine EC100; activation, % at 3 µM; actives 0.33% (n = 360,000); AID 588814;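 active = activation above the run's mean compound activation plus 3 SD, cut at about 16% in these data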;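 also: peak over basal fluorescence ratio within a 140 s kinetic read after compound addition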
M5 PAM = CHRM5 positive allosteric modulation. AID 624038. P08912. CHO-K1 hM5, Fluo-8 calcium, ACh EC20 PAM; 0% = ACh EC20, 100% = ACh EC100. activation, % at 3 µM. actives 0.3% (n = 360,000);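 active = activation above the run cutoff, the mean activation of all test compounds plus 3 SD, cut at about 18% in these data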
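Test system: CHO-K1 hM5 cells / Doses: single-point, 3 µM nominal / Times: Post-acetylcholine fluorescence recording 140 s / Technique: Fluo-8 calcium fluorescence / Measure: Max/basal fluorescence ratio as % of EC20–EC100 ACh window / Benchmarks: low control EC20 acetylcholine (0%), high control EC100 acetylcholine (100%) / Replicates: one well per compound, no replicates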
CHRM1 PAM = potentiates human M1 receptor response to acetylcholine | CHO-K1 hM1, Fluo-8 calcium fluorescence, ACh EC20; 0% = ACh EC20, 100% = maximal ACh | activation, % at 3 µM | actives 0.088% (n = 360,000); in the data active = activation above about 19%, passing the limit was not always enough
CHRM5 antagonist = blocks acetylcholine activation of human M5 receptor; actives 0.59% (n = 360,000); AID 624040; P08912; CHO-hM5 cells, Fluo-8 calcium fluorescence, ACh EC80; inhibition, % at 3 µM;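 active = inhibition above a per-plate cutoff, the mean of that plate's test compounds plus 3 SD, cut at about 27% in these data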;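 also: 0% = acetylcholine EC80 with DMSO and 100% = DMSO without agonist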
CHRM1 antagonist = blocks human M1 muscarinic receptor | P11229 | CHO-K1 hM1, Fluo-8 calcium fluorescence, ACh EC80 antagonist | inhibition, % at 3 µM | actives 1.3% (n = 360,000) | AID 588852;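 active = percent inhibition above its own plate's cutoff, namely the mean of that plate's compound wells plus 3 SD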;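 also: peak over basal fluorescence ratio during 140 s after agonist addition; 0% = ACh EC80 plus DMSO and 100% = DMSO alone without agonist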
* marks the source's active call; other numbers are inactive results; . = no result given. Compounds with a hit are over-represented: about 2% of the library has one in this group of screens.

SMILES	M5 ag	M1 ag	M5 PAM	CHRM1 PAM	CHRM5 antagonist	CHRM1 antagonist
CCOC(=O)C1(CCc2ccccc2)CCN(C2Cc3ccccc3C2)CC1	-10	-13	-20	-32	41*	21
NCc1csc(Nc2ccc(C(=O)c3ccccc3)cc2)n1	-1	-4	5	5	1	-9
CC(=O)c1ccc(OCC(=O)OCC(=O)Nc2sccc2C(N)=O)cc1	12	2	-22	-10	20	35*
COc1ccc(OC)c(NC(=O)C2(C)CCN2CCc2ccccc2)c1 (stereo not given)	6	10	-2	-3	3	-1
COc1ccccc1NC(=O)CSCc1cc(=O)n2ccsc2n1	-6	-4	-3	7	-7	0
O=C(N/C(=C/c1cccc([N+](=O)[O-])c1)C(=O)N1CCCCCC1)c1cccs1	0	-6	0	11	-2	-5
COc1ccccc1NC(=O)Cc1nnc(SCC(=O)NC2CCCCC2C)n1C (stereo not given)	-3	-4	-8	1	31*	4
Cn1nccc1-c1ccc(C(=O)NCc2ccc(Cl)cc2)c2occc12	1	-2	-8	-14	6	11
Cc1cc(Cl)c(S(=O)(=O)N2CCN(c3ccccn3)CC2)cc1OCC(=O)NC1CCCCC1	2	-1	-14	-13	17	26*
O=C(Nc1ccc(-c2noc(CCc3ccccc3)n2)cc1)c1cccnc1	4	1	-14	-13	19	26*
C[C@@H](CO)NC(=O)c1[nH]cnc1C(=O)Nc1cccc(Cl)c1	0	1	1	4	-7	-7
COc1ccc(CNc2ncc(-c3cccc([N+](=O)[O-])c3)n2C)c(OC)c1OC	-21	-9	-17	-28	4	54*
O=C(C=Cc1ccc2c(c1)OCO2)c1ccccc1	2	-2	0	1	-1	-6
OC(CN1CCCCCC1)CN(c1ccccc1)c1ccccc1 (stereo not given)	-23	-8	-18	-26	17	38*
N#C/C(=N\Nc1ccc(S(=O)(=O)N2CCCCCC2)cc1)C(N)=S	4	-1	-17	-9	30*	1
C=CCNC(=O)C1CC1(c1cccc(C)c1)c1cccc(C)c1 (stereo not given)	1	1	-4	13	2	0
CCOC1=C2[C@@H](CN(S(=O)(=O)c3ccc(C)cc3)[C@H]2c2ccccc2F)[C@H]2C(=O)N(c3ccccc3)C(=O)[C@H]2C1	3	-3	2	-3	-6	10
CCCS(=O)(=O)NC(=O)C1(C)CCCN(C(=O)c2cccnc2Oc2ccccc2)C1 (stereo not given)	0	2	-3	13	4	-10
O=C(Nc1ccc(Cl)c(Cl)c1)Nc1ccon1	8	4	-21	-15	10	24*
Cc1cccc(C(=O)NCC(=O)NC2CCN(Cc3ccccc3)CC2)c1	-4	-5	4	15	3	-23
C=CCN1CCN(c2ccncc2S(=O)(=O)N2CCCCC2)CC1	-7	-7	-14	-18	2	31*
CN(C)C(CNC(=O)CCS(=O)(=O)c1ccccc1)c1ccccc1 (stereo not given)	-6	-9	-1	7	4	-7
CCOC(=O)C1=C(C)Nc2ccccc2N/C1=N\S(=O)(=O)c1cccc(Cl)c1	3	-1	-4	0	10	0
O=C(NC1CCCC1)c1ccc2c(c1)N(Cc1ccccc1)CCS2	-1	-5	18*	-1	-15	2
COc1cccc(CN2CC(C(=O)NCCOc3ccccc3F)CCC2=O)c1 (stereo not given)	-4	-2	-5	2	20	-6
SMILES	M5 ag	M1 ag	M5 PAM	CHRM1 PAM	CHRM5 antagonist	CHRM1 antagonist
CCN(CC)C(=O)C1CCCN(C(=O)CCn2nnnc2CN2CCOCC2)C1 (stereo not given)	-4	-3	-3	9	15	-14
COc1cccc(-c2cc(CNC(=O)[C@H]3O[C@@H](n4ccc(=O)[nH]c4=O)[C@H](O)[C@@H]3O)no2)c1	0	-2	5	4	3	-26
O=C(NNc1ccccc1[N+](=O)[O-])Nc1ccccc1	3	-2	1	5	0	2
COc1ccc(-c2cc(NC=O)c3ncc(-c4cccc(C(=O)NCCN(C)C)c4)n3c2)c(OC)c1	0	-10	2	-33	0	85*
O=c1c2cc(C(F)(F)F)ccc2sn1-c1ccccc1	5	16*	-3	-3	-2	0
Cc1sc2ncnc(NCC(c3ccco3)N3CCCC3)c2c1C (stereo not given)	-7	-6	-21	-25	15	91*
CN(C)CCC1c2ccc(Cl)cc2CCc2cccnc21 (stereo not given) (tested in a mixture with another compound)	-1	-11	-16	-28	17	49*
CCCCn1c2ccccc2c2nnc(SCCN3CCCCC3)nc21	-6	-10	-13	-28	18	55*
COc1ccc(CNc2ncc(-c3ccc(F)cc3)n2C)c2ccccc12	-6	-3	-3	0	15	-10
Cc1cc2cc(CNC(=O)c3ccc(S(=O)(=O)N(C)C)cc3)ccc2n1C	-1	-12	-4	-26	2	30*
O=C(COc1ccc2ccccc2c1)Nc1ccc(Cc2ccncc2)cc1	6	0	-22	-20	25	43*
Cc1ccccc1C(=O)NC1CC2CCCC(C1)N2Cc1ccc(Cl)cc1 (stereo not given)	-22	-10	-8	-26	0	54*
Cc1nn(S(=O)(=O)c2ccccc2)c(C)c1Sc1ccc([N+](=O)[O-])cc1	-4	-4	-13	-14	0	13

High-throughput results (PubChem)
